Data as given in ChEMBL document CHEMBL1955829, “Synthesis and biological evaluation of 4β-sulphonamido and 4β-[(4'-sulphonamido)benzamide]podophyllotoxins as DNA topoisomerase-IIα and apoptosis inducing agents” (2012).
The source made the active and inactive calls. The rule behind the calls is not given here.

Key:
COLO 205 [1] = experiment: Cytotoxicity against human COLO205 cells at 4 uM after 24 hrs by MTT assay; type: functional, cell-based
Outline: (§1)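 Colo-205 cells plated at 10,000 per well, left overnight, then exposed 24 h at 2, 4 or 8 µM. MTT added for 2 h at 37 °C, formazan dissolved in extraction buffer, and optical density read at 570 nm against untreated cells.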

COLO 205 [2] = experiment: Cytotoxicity against human COLO205 cells at 8 uM after 24 hrs by MTT assay; type: functional, cell-based; outline: as §1
A549 = experiment: Growth inhibition of human A549 cells after 48 hrs by sulforhodamine B assay; type: functional; conditions: A549, 48 h
Outline: (§2)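 Cells grown in DMEM with 10% FBS and 2 mM L-glutamine, plated at densities set by doubling time, and held 24 h before dosing. Exposure was 48 h to 0.1, 1, 10 and 100 µM in triplicate wells. Cells fixed with cold TCA (final 10%) 60 min at 4 °C and stained with 0.4% SRB 20 min. Bound dye eluted in 10 mM Tris base and read at 540 nm (690 nm reference). GI50 is the concentration giving 50% reduction in net protein gain versus control; values are the mean of three determinations.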

A2780 = experiment: Growth inhibition of human A2780 cells after 48 hrs by sulforhodamine B assay; type: functional; conditions: A2780, 48 h; outline: as §2
[3] = Growth inhibition of human DWD cells after 48 hrs by sulforhodamine B assay; type: functional; outline: as §2
KB = experiment: Growth inhibition of human KB cells after 48 hrs by sulforhodamine B assay; type: functional; outline: as §2
ZR-75-1 = experiment: Growth inhibition of human ZR-75-1 cells after 48 hrs by sulforhodamine B assay; type: functional; conditions: ZR-75-1, 48 h; outline: as §2
HOP-62 = experiment: Growth inhibition of human HOP62 cells after 48 hrs by sulforhodamine B assay; type: functional; conditions: HOP-62, 48 h; outline: as §2
COLO 205 [4] = experiment: Cell cycle arrest in human COLO205 cells assessed as accumulation at G0 phase at 4 uM after 24 hrs by FACS analysis (reference value: 4.29%); type: functional
Outline: (§3)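 Colo-205 cells seeded at […] per 60 mm dish and treated 24 h at 4 µM; TSA arm used TSA at 4 µM for 12 h. Cells trypsinised, fixed in ice-cold 70% ethanol 30 min at 4 °C, RNase 1 mg/mL 30 min at 37 °C, then propidium iodide/citrate/Triton stain. DNA content of 20,000 events read by flow cytometry; phase percentages from histograms.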

COLO 205 [5] = experiment: Growth inhibition of human COLO205 cells after 48 hrs by sulforhodamine B assay; type: functional; conditions: COLO 205, 48 h; outline: as §2
MCF7 = experiment: Growth inhibition of human MCF7 cells after 48 hrs by sulforhodamine B assay; type: functional; conditions: MCF7, 48 h; outline: as §2
COLO 205 [6] = experiment: Cell cycle arrest in human COLO205 cells assessed as accumulation at S phase at 4 uM after 24 hrs by FACS analysis (reference value: 8.91%); type: functional; outline: as §3
COLO 205 [7] = experiment: Cell cycle arrest in human COLO205 cells assessed as accumulation at G2/M phase at 4 uM after 24 hrs by FACS analysis (reference value: 25.92%); type: functional; outline: as §3
COLO 205 [8] = experiment: Cell cycle arrest in human COLO205 cells assessed as accumulation at G1 phase at 4 uM after 24 hrs by FACS analysis (reference value: 60.89%); type: functional; outline: as §3
COLO 205 [9] = experiment: Cytotoxicity against human COLO205 cells at 2 uM after 24 hrs by MTT assay; type: functional, cell-based; outline: as §1
COLO 205 [10] = experiment: Induction of apoptosis in human COLO205 cells assessed as down regulation of Bcl-2 at 4 uM after 24 hrs by ELISA; type: functional, cell-based
Outline: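 Colo-205 cells treated 24 h at 4 µM, with etoposide and camptothecin as controls. Lysates added to Bcl2-antibody-coated wells, followed by a biotin-conjugated anti-human Bcl2 monoclonal antibody, in a Bcl2 ELISA.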

COLO 205 [11] = experiment: Up-regulation of topoisomerase 2alpha in human COLO205 cells at 4 uM after 24 hrs by Western blotting analysis in presence of HDAC inhibitor, trichostatin A; type: functional, cell-based
Outline: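 Colo-205 cells exposed 24 h to test agent plus TSA, each at 4 µM. Western blot of lysates probed for topo-IIα, with β-actin as loading control.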

Compound	Activity (COLO 205 [1])	Activity (COLO 205 [2])	GI50 (A549) [µM]	GI50 (A2780) [µM]	GI50 [3] [µM]	GI50 (KB) [µM]	GI50 (ZR-75-1) [µM]	GI50 (HOP-62) [µM]	Activity (COLO 205 [4]) [%]	GI50 (COLO 205 [5]) [µM]	GI50 (MCF7) [µM]	Percentage of cells in S phase (COLO 205 [6]) [%]	Percentage of cells in G2/M phase (COLO 205 [7]) [%]	Activity (COLO 205 [8]) [%]	Activity (COLO 205 [9])	Activity (COLO 205 [10])	Activity (COLO 205 [11])
COc1cc([C@@H]2c3cc4c(cc3[C@@H](NS(=O)(=O)c3cccc5cccnc35)[C@H]3COC(=O)[C@H]23)OCO4)cc(OC)c1OC	Active	Active	0.04	0.08	0.17	0.06	0.08	0.06	3.06	0.04	0.12	10.35	28.19	58.41	Active	–	–
COc1cc([C@@H]2c3cc4c(cc3[C@@H](NS(=O)(=O)c3cccc5nsnc35)[C@H]3COC(=O)[C@H]23)OCO4)cc(OC)c1OC	–	–	2.71	2.31	–	–	2.51	2.21	–	–	2.21	–	–	–	–	–	–
COc1cc([C@@H]2c3cc4c(cc3[C@@H](NS(=O)(=O)c3ccc(-c5ccccc5)cc3)[C@H]3COC(=O)[C@H]23)OCO4)cc(OC)c1OC	–	–	2	2.11	2.21	–	2.3	2.01	–	2.71	2.61	–	–	–	–	–	–
COc1cc([C@@H]2c3cc4c(cc3[C@@H](NC(=O)c3ccc(NS(=O)(=O)c5cccc6ccccc56)cc3)[C@H]3COC(=O)[C@H]23)OCO4)cc(OC)c1OC	–	–	2.6	2	–	2	2.81	2.22	–	2.12	2.32	–	–	–	–	–	–
COc1cc([C@@H]2c3cc4c(cc3[C@@H](NS(=O)(=O)c3ccc(S(=O)(=O)c5ccccc5)s3)[C@H]3COC(=O)[C@H]23)OCO4)cc(OC)c1OC	–	–	–	2.3	2.61	2.11	2.11	–	–	–	0.14	–	–	–	–	–	–
COc1ccc(S(=O)(=O)Nc2ccc(C(=O)N[C@@H]3c4cc5c(cc4[C@@H](c4cc(OC)c(OC)c(OC)c4)[C@H]4C(=O)OC[C@@H]43)OCO5)cc2)cc1	–	–	–	–	2.02	–	2.12	2.71	–	2.51	0.16	–	–	–	–	–	–
COc1cc([C@@H]2c3cc4c(cc3[C@@H](NS(=O)(=O)c3ccc(Oc5ccccc5)cc3)[C@H]3COC(=O)[C@H]23)OCO4)cc(OC)c1OC	–	–	2.11	2.4	2.91	2.31	2.31	–	–	–	2.21	–	–	–	–	–	–
COc1cc([C@@H]2c3cc4c(cc3[C@@H](NS(=O)(=O)c3cc(Cl)sc3Cl)[C@H]3COC(=O)[C@H]23)OCO4)cc(OC)c1OC	–	–	0.14	0.16	0.15	2.1	2.5	2	–	0.15	0.11	–	–	–	–	–	–
COc1cc([C@@H]2c3cc4c(cc3[C@@H](NC(=O)c3ccc(NS(=O)(=O)c5cccc6nsnc56)cc3)[C@H]3COC(=O)[C@H]23)OCO4)cc(OC)c1OC	–	–	–	2.11	2.8	–	2.23	2.91	–	–	0.17	–	–	–	–	–	–
COc1cc([C@@H]2c3cc4c(cc3[C@@H](NS(=O)(=O)c3sc(NC(C)=O)nc3C)[C@H]3COC(=O)[C@H]23)OCO4)cc(OC)c1OC	–	–	0.12	0.15	0.14	0.17	0.17	0.16	–	0.11	0.15	–	–	–	–	–	–
COc1cc([C@@H]2c3cc4c(cc3[C@@H](NS(=O)(=O)c3ccc(Br)s3)[C@H]3COC(=O)[C@H]23)OCO4)cc(OC)c1OC	Active	Active	0.12	0.06	0.05	0.04	0.18	0.04	11.04	0.04	0.13	16.51	37.78	34.67	Active	–	–
COc1cc([C@@H]2c3cc4c(cc3[C@@H](NC(=O)c3ccc(NS(=O)(=O)c5ccc(-c6ccccc6)cc5)cc3)[C@H]3COC(=O)[C@H]23)OCO4)cc(OC)c1OC	–	–	–	2.51	2.88	2.5	2.11	–	–	2.8	2.3	–	–	–	–	–	–
COc1cc([C@@H]2c3cc4c(cc3[C@@H](NC(=O)c3ccc(NS(=O)(=O)c5cccc6cccnc56)cc3)[C@H]3COC(=O)[C@H]23)OCO4)cc(OC)c1OC	–	–	2.51	2.42	0.14	–	–	2.61	–	2.31	2.9	–	–	–	–	–	–
COc1cc([C@@H]2c3cc4c(cc3[C@@H](NC(=O)c3ccc(NS(=O)(=O)c5ccc(Br)s5)cc3)[C@H]3COC(=O)[C@H]23)OCO4)cc(OC)c1OC	–	–	–	2.11	2.5	–	2.9	2.01	–	–	2.71	–	–	–	–	–	–
COc1cccc2c1C(=O)c1c(O)c3c(c(O)c1C2=O)C[C@@](O)(C(=O)CO)C[C@@H]3O[C@H]1C[C@H](N)[C@H](O)[C@H](C)O1 [DOXORUBICIN]	–	–	–	0.16	0.1	0.17	–	0.14	–	0.14	0.17	–	–	–	–	–	–
CC[C@@]1(O)C(=O)OCc2c1cc1n(c2=O)Cc2cc3ccccc3nc2-1	–	–	–	–	–	–	–	–	–	–	–	–	–	–	–	Active	inactive
COc1cc([C@@H]2c3cc4c(cc3[C@@H](NC(=O)c3ccc(NS(=O)(=O)c5ccc(Oc6ccccc6)cc5)cc3)[C@H]3COC(=O)[C@H]23)OCO4)cc(OC)c1OC	–	–	2.7	–	2.1	2.01	2.9	2	–	–	–	–	–	–	–	–	–
COc1cc([C@@H]2c3cc4c(cc3[C@@H](NS(=O)(=O)c3cccc5ccccc35)[C@H]3COC(=O)[C@H]23)OCO4)cc(OC)c1OC	–	–	0.16	1.91	2	2.3	2.1	2.4	–	2.1	0.09	–	–	–	–	–	–
